Results published in ChEMBL document CHEMBL4364354, “A Bioreductive Prodrug of Cucurbitacin B Significantly Inhibits Tumor Growth in the 4T1 Xenograft Mice Model” (ACS Med Chem Lett, 2019).
Calls of active or inactive are those of the source. The calls are words filed in the database; no cut-off is given here.

How the values were obtained:
[1] = system: 4T1; assay: Antitumor activity against mouse 4T1 cells implanted in BALB/c mouse assessed as tumor growth inhibition at 5 mg/kg/day, ip for 2 weeks measured daily during compound dosing by digital caliper method relative to control; type: functional; conditions: 4T1, ip, 336 h, read-out: TGI
[2] = Toxicity in BALB/c mouse implanted with mouse 4T1 cells assessed as body weight at 5 mg/kg/day, ip for 2 weeks measured during compound dosing (reference value: -1.48 %); type: organism-based; conditions: in vivo, 336 h
[3] = target: T1, NAD(P)H dehydrogenase [quinone] 1 (Homo sapiens, UniProt P15559); assay: Prodrug activation in human MCF7 cells assessed as NQO1-mediated ((R)-6-((2S,8S,9R,10R,13R,14S,16R,17R)-2-(3-aminopropylcarbamoyloxy)-16-hydroxy-4,4,9,13,14-pentamethyl-3,11-dioxo-2,3,4,7,8,9,10,11,12,13,14,15,16,17-tetradecahydro-1H-cyclopenta[a]phenanthren-17-yl)-6-hydroxy-2-methyl-5-oxohept-3-en-2-yl acetate formation at 25 uM incubated for 24 hrs by HRMS analysis; type: cell-based; conditions: mcf7, 24 h
T1 sequence (P15559 whole entry): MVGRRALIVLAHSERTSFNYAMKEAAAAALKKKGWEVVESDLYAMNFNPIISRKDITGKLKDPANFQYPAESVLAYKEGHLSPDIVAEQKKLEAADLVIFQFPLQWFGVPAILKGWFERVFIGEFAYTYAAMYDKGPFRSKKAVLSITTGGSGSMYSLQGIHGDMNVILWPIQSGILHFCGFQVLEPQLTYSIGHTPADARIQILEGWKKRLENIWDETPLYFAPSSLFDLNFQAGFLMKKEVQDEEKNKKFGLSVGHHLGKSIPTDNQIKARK

[4] = Stability of the compound in DMEM medium with 10% FBS incubated for 72 hrs by HPLC analysis
In short: (§1)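 Prodrugs were held in DMEM with 10% FBS for up to 72 h. The fraction of intact compound remaining over time was followed by HPLC.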

[5] = Stability of the compound in DMEM medium with 10% FBS assessed as compound remaining incubated for 24 hrs by HPLC analysis; in short: as §1
[6] = system: MCF7; assay: Cytotoxicity against human MCF7 cells assessed as reduction in cell viability incubated for 48 hrs by MTT assay; type: functional, cell-based; conditions: for IC50: MCF7, 48 h
In short: (§2)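 MTT assay on MCF-7 breast cancer cells and noncancerous Vero cells, with tamoxifen as positive control. One MCF-7 arm was pretreated with the NQO1 inhibitor dicoumarol. IC50 values are from three experiments. Cytotoxicity index is the IC50 of the prodrug in Vero cells relative to the parent cucurbitacin B IC50 in Vero cells.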

[7] = system: Vero; assay: Cytotoxicity against African green monkey Vero cells assessed as reduction in cell viability incubated for 48 hrs by MTT assay; type: cell-based; conditions: Chlorocebus sabaeus; in short: as §2
[8] = system: MCF7; assay: Cytotoxicity against human MCF7 cells assessed as reduction in cell viability incubated for 48 hrs in presence of NQO1 inhibitor dicoumarol by MTT assay; type: functional, cell-based; conditions: MCF7, 48 h; in short: as §2
[9] = Cytotoxicity index, ratio of compound IC50 to cucurbitacin B IC50 for cytotoxicity against African green monkey Vero cells by MTT assay; type: cell-based; conditions: chlorocebus sabaeus, read-out: Ratio IC50; in short: as §2
[10] = target: T1, NAD(P)H dehydrogenase [quinone] 1; assay: Prodrug activation in human MCF7 cells assessed as NQO1-mediated ((R)-6-((2S,8S,9R,10R,13R,14S,16R,17R)-2-(3-aminopropylcarbamoyloxy)-16-hydroxy-4,4,9,13,14-pentamethyl-3,11-dioxo-2,3,4,7,8,9,10,11,12,13,14,15,16,17-tetradecahydro-1H-cyclopenta[a]phenanthren-17-yl)-6-hydroxy-2-methyl-5-oxohept-3-en-2-yl acetate metabolite formation at 25 uM incubated for 24 hrs by HPLC analysis; type: ADME, cell-based; conditions: mcf7, 24 h
[11] = target: T1, NAD(P)H dehydrogenase [quinone] 1; assay: Prodrug activation in human MCF7 cells assessed as NQO1-mediated CuB release in cell lysate at 25 uM incubated for 24 hrs by HPLC analysis; type: subcellular; conditions: mcf7, 24 h
[12] = target: T1, NAD(P)H dehydrogenase [quinone] 1; assay: Prodrug activation in human MCF7 cells assessed as NQO1-mediated CuB release at 25 uM incubated for 24 hrs by HRMS analysis; type: cell-based; conditions: mcf7, 24 h
[13] = target: T1, NAD(P)H dehydrogenase [quinone] 1; assay: Prodrug activation in human MCF7 cells assessed as NQO1-mediated cucurbitacin B formation by ESI-TOFMS analysis; type: cell-based
[14] = target: T1, NAD(P)H dehydrogenase [quinone] 1; assay: Prodrug activation in human MCF7 cells assessed as appearance of extended m/z range to 1000 at 25 uM measured after 24 hrs by HRMS analysis; type: cell-based; conditions: mcf7, 24 h
[15] = target: T1, NAD(P)H dehydrogenase [quinone] 1; assay: Prodrug activation in human MCF7 cell lysate assessed as NQO1-mediated tetrahydropyrimidin-2(1H)-one formation at 25 uM incubated for 24 hrs by HPLC analysis; type: subcellular; conditions: mcf7, 24 h
[16] = target: T1, NAD(P)H dehydrogenase [quinone] 1; assay: Prodrug activation in human MCF7 cells assessed as NQO1-mediated 6-hydroxy-4,4,5,7,8-pentamethylchroman-2-one formation at 25 uM incubated for 24 hrs by HRMS analysis; type: cell-based; conditions: mcf7, 24 h
[17] = Drug uptake in human MCF7 cell lysate at 25 uM incubated for 24 hrs by HPLC analysis; type: ADME, subcellular; conditions: mcf7, 24 h
In short: (§3)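 MCF-7 cells were exposed to 25 μM prodrug for 24 h, then lysed. Prodrug concentrations in culture medium and in cell lysate were measured by HPLC against a calibration curve.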

[18] = target: T1, NAD(P)H dehydrogenase [quinone] 1; assay: Prodrug activation in human MCF7 cells assessed as NQO1-mediated ((R)-6-((2S,8S,9R,10R,13R,14S,16R,17R)-2-(3-aminopropylcarbamoyloxy)-16-hydroxy-4,4,9,13,14-pentamethyl-3,11-dioxo-2,3,4,7,8,9,10,11,12,13,14,15,16,17-tetradecahydro-1H-cyclopenta[a]phenanthren-17-yl)-6-hydroxy-2-methyl-5-oxohept-3-en-2-yl acetate formation by ESI-TOFMS analysis; type: cell-based
[19] = Prodrug activation in human MCF7 cell cultured in DMEM medium with 10% FBS at 25 uM incubated for 24 hrs by HPLC analysis; type: cell-based; conditions: mcf7, 24 h
[20] = Drug uptake in human MCF7 cells assessed as compound remaining in culture medium at 25 uM incubated for 24 hrs by HPLC analysis; type: ADME, cell-based; conditions: mcf7, 24 h; in short: as §3
[21] = Toxicity in BALB/c mouse implanted with mouse 4T1 cells assessed as death at 3 mg/kg/day, ip measured after 1 day; type: organism-based; conditions: in vivo, 24 h
In short: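 BALB/c mice carrying 4T1 breast cancer cell tumours received the test agent once a day, dosed in mg/kg/d. An untreated control group ran alongside. Tumour volume and body weight were followed over the treatment period, survival was recorded after dosing began, and tumours were excised and weighed after sacrifice.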

[22] = target: T1, NAD(P)H dehydrogenase [quinone] 1; assay: Prodrug activation in human MCF7 cells assessed as NQO1-mediated (R)-6-hydroxy-6-((2S,8S,9R,10R,13R,14S,16R,17R)-16-hydroxy-4,4,9,13,14-pentamethyl-2-(methyl(3-(methylamino)propyl)carbamoyloxy)-3,11-dioxo 2,3,4,7,8,9,10,11,12,13,14,15,16,17-tetradecahydro-1H-cyclopenta[a]phenanthren-17-yl)-2-methyl-5-oxohept-3-en-2-yl acetate metabolite formation at 25 uM incubated for 24 hrs by HPLC analysis; type: ADME, cell-based; conditions: mcf7, 24 h
[23] = system: 4T1; assay: Antitumor activity against mouse 4T1 cells xenografted in BALB/c mouse assessed as tumor weight at 3 to 10 mg/kg/day, ip for 2 weeks (reference value: 500 to 700 mg); type: functional
[24] = Toxicity in BALB/c mouse implanted with mouse 4T1 cells assessed as body weight at 3 mg/kg/day, ip for 2 weeks measured daily during compound dosing (reference value: -1.48 %); type: organism-based; conditions: in vivo, 336 h
[25] = Toxicity in BALB/c mouse implanted with mouse 4T1 cells assessed as body weight at 10 mg/kg/day, ip for 2 weeks measured daily during compound dosing (reference value: -1.48 %); type: organism-based; conditions: in vivo, 336 h
[26] = target: T1, NAD(P)H dehydrogenase [quinone] 1; assay: Prodrug activation in human MCF7 cells assessed as NQO1-mediated (R)-6-hydroxy-6-((2S,8S,9R,10R,13R,14S,16R,17R)-16-hydroxy-4,4,9,13,14-pentamethyl-2-(methyl(3-(methylamino)propyl)carbamoyloxy)-3,11-dioxo 2,3,4,7,8,9,10,11,12,13,14,15,16,17-tetradecahydro-1H-cyclopenta[a]phenanthren-17-yl)-2-methyl-5-oxohept-3-en-2-yl acetate formation at 25 uM incubated for 24 hrs by HRMS analysis; type: cell-based; conditions: mcf7, 24 h
[27] = system: 4T1; assay: Antitumor activity against mouse 4T1 cells implanted in BALB/c mouse assessed as tumor growth inhibition at 3 to 10 mg/kg/day, ip for 2 weeks measured daily during compound dosing by digital caliper method; type: functional, organism-based
[28] = target: T1, NAD(P)H dehydrogenase [quinone] 1; assay: Prodrug activation in human MCF7 cell lysate assessed as NQO1-mediated 1,3-dimethyltetrahydropyrimidin-2(1H)-one formation at 25 uM incubated for 24 hrs by HPLC analysis; type: subcellular; conditions: mcf7, 24 h
[29] = target: T1, NAD(P)H dehydrogenase [quinone] 1; assay: Prodrug activation in human MCF7 cells assessed as NQO1-mediated (R)-6-hydroxy-6-((2S,8S,9R,10R,13R,14S,16R,17R)-16-hydroxy-4,4,9,13,14-pentamethyl-2-(methyl(3-(methylamino)propyl)carbamoyloxy)-3,11-dioxo 2,3,4,7,8,9,10,11,12,13,14,15,16,17-tetradecahydro-1H-cyclopenta[a]phenanthren-17-yl)-2-methyl-5-oxohept-3-en-2-yl acetate formation by ESI-TOFMS analysis; type: cell-based

Row | Structure (SMILES) | Stability [4] | Stability [5] | IC50 [6] | IC50 [7] | IC50 [8] | selectivity ratio [9] | Drug metabolism [11] | Drug metabolism [12] | Drug metabolism [13] | Drug metabolism [14] | Drug metabolism [16] | Drug uptake [17] | inhibition [6] | Activity [7] | also measured
1 | CC/C(=C(\c1ccccc1)c1ccc(OCCN(C)C)cc1)c1ccccc1 [TAMOXIFEN] |  |  |  |  |  |  |  |  |  |  |  |  |  |  | inhibition in vivo at 5 mg/kg/day [1]: 55%; Activity [2]: 4.99%
2 | CC(=O)OC(C)(C)/C=C/C(=O)[C@](C)(O)[C@H]1[C@H](O)C[C@@]2(C)[C@@H]3CC=C4[C@@H](C[C@H](OC(=O)NCCCNC(=O)CC(C)(C)C5=C(C)C(=O)C(C)=C(C)C5=O)C(=O)C4(C)C)[C@]3(C)C(=O)C[C@]12C | Stable | > 90% | 15.4 µM | 1.87 µM | > 100 µM | 46.8 | Metabolite_Detected | Metabolite_Detected | Metabolite_Detected | Metabolite_Notdetected | Metabolite_Detected | Not Active |  |  | Drug metabolism [3]: Metabolite_Detected; Drug metabolism [10]: Metabolite_Detected; Drug metabolism [15]: Metabolite_Notdetected; Drug metabolism [18]: Metabolite_Detected; Drug metabolism [19]: Metabolite_Detected
3 | CC(=O)OC(C)(C)/C=C/C(=O)[C@](C)(O)[C@H]1[C@H](O)C[C@@]2(C)[C@@H]3CC=C4[C@@H](C[C@H](OC(=O)CC(C)(C)C5=C(C)C(=O)C(C)=C(C)C5=O)C(=O)C4(C)C)[C@]3(C)C(=O)C[C@]12C | Stable | > 90% | 16.6 µM | 0.07 µM | > 100 µM | 1.75 | Metabolite_Detected | Metabolite_Detected | Metabolite_Detected | Metabolite_Notdetected | Metabolite_Detected | Not Active |  |  | Drug uptake [20]: 6.21 µM
4 | CN1CCCN(C)C1=O |  |  |  |  |  |  |  |  |  |  |  |  | inactive | Non-Toxic | 
5 | CC(=O)OC(C)(C)/C=C/C(=O)[C@](C)(O)[C@H]1[C@H](O)C[C@@]2(C)[C@@H]3CC=C4[C@@H](C[C@H](O)C(=O)C4(C)C)[C@]3(C)C(=O)C[C@]12C |  |  | 12 µM | 0.04 µM | 9.72 µM |  |  |  |  |  |  |  |  |  | Activity [21]: Toxic
6 | CC(=O)OC(C)(C)/C=C/C(=O)[C@](C)(O)[C@H]1[C@H](O)C[C@@]2(C)[C@@H]3CC=C4[C@@H](C[C@H](OC(=O)N(C)CCCN(C)C(=O)CC(C)(C)C5=C(C)C(=O)C(C)=C(C)C5=O)C(=O)C4(C)C)[C@]3(C)C(=O)C[C@]12C | Stable | > 90% | 18.1 µM | 12.4 µM | > 100 µM | 310 | Metabolite_Detected | Metabolite_Detected | Metabolite_Detected | Metabolite_Notdetected | Metabolite_Detected | Not Active |  |  | Drug uptake [20]: 8.39 µM; Drug metabolism [22]: Metabolite_Detected; inhibition in vivo at 5 mg/kg/day [1]: 53.8%; Activity [23]: <400 mg; Activity [24]: 6.46%; Activity [2]: 5.27%; Activity [25]: -2.49%; Drug metabolism [26]: Metabolite_Detected; TGI [27]: Active; Drug metabolism [28]: Metabolite_Notdetected; Drug metabolism [29]: Metabolite_Detected
7 | Cc1c2ccncc2c(C)c2c1[nH]c1ccccc12 [ELLIPTECINE] |  |  |  | 4.06 µM |  |  |  |  |  |  |  |  |  |  | 
8 | Cc1c(C)c2c(c(C)c1O)C(C)(C)CC(=O)O2 |  |  |  |  |  |  |  |  |  |  |  |  | inactive | Non-Toxic | 
9 | O=C1NCCCN1 |  |  |  |  |  |  |  |  |  |  |  |  | inactive | Non-Toxic | 
